Screening data: PubChem BioAssay, several laboratories
Shown is part of a subset that was picked to be rich in hits.
NALP1 yeast inh: inhibitors of NALP1 inflammasome in yeast; AID 2071; 280,000 tested, 0.61% active; inhibition, % at 10 µM; S. cerevisiae NALP1/ASC/caspase-1 growth, X-gal OD620, 72 h; in the data active means inhibition mostly above about 24%, no sharp cut-off; inactive means mostly below about 32%
NLRP3 yeast inh: NALP3 inhibition in yeast; Yeast reconstituted NLRP3/ASC/caspase-1, beta-gal luminescence, 24 h; inhibition, % at 10 µM; 330,000 tested, 0.39% active; AID 2825;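 active means inhibition of 50% or more; inactive means inhibition below 50%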;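 further: plate controls were induced DMSO wells for no effect and uninduced yeast grown without galactose for full effect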
Lmaj promast: Leishmania major promastigote growth inhibition; Leishmania major promastigotes, resazurin fluorescence viability; inhibition, % at 10 µM; 200,000 tested, 9% active; AID 1063; in the data active means inhibition above about 50%;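 further: promastigotes grown with compound for 44 hours at 28 °C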
T cruzi repl: blocks replication of Trypanosoma cruzi; T. cruzi beta-gal in NIH3T3, luminescence, 90 h; inhibition, % (no concentration beside the values); 300,000 tested, 1.4% active; AID 1885;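 active means mean inhibition across valid replicates above about 55%, limit read from the data; inconclusive means mean below that limit but half or more replicates reach it; inactive means mean below it, under half of replicates reach it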;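 further: signal also drops with host cell toxicity which is not excluded here; 0% = plate median of DMSO wells and 100% = zero luminescence signal; higher percent means less beta-gal luminescence so fewer parasites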
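Assay system: NIH/3T3 fibroblasts plus reporter T. cruzi. Amount: NIH/3T3 cells, 5,000 per well. Buffer or medium: DMEM, 2% fetal bovine serum. Doses: compound pinned at 50 nL/well, DMSO. Schedule: ≥90 h infection period, 3 h prior cell attachment. Signal: luminescent β-galactosidase signal after 60 min lysis. Read-out: parasite load inhibition, %.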
Calb FLC: affects C. albicans growth with fluconazole; C. albicans CaCi-2 + fluconazole, Alamar Blue growth, 48 h; growth inhibition, % (no concentration beside the values); 300,000 tested, 0.57% active; AID 1979;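 active means growth inhibition above about 58% in most replicates, limit read from the data, passing the limit was not always enough; inconclusive means exactly half the replicates above a set limit; inactive means most replicates below a set limit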;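 further: all wells also contain fluconazole at 8 µg/ml as a sub-toxic cotreatment; 0% = median of DMSO wells and 100% = median of geldanamycin control wells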
PolyA inh: yeast polyadenylation inhibition; S. cerevisiae SKY197-pL101 polyadenylation reporter, beta-gal luminescence; efflux-impaired pdr1/pdr3 knockout yeast; score 100 = 6 SD above DMSO; 300,000 tested, 0.02% active; activity score, % at 12 µM;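 active means lowest replicate activity score at least 50, where 100 means six control SD above control mean; inconclusive means lowest score under 50 but half or more replicates reach 50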;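 further: yeast exposed to compound for 9 h at 30 °C; higher score means more reporter readthrough which indicates perturbed polyadenylation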
Starred values were filed as active, the others as inactive.

Screening Nc1nonc1-n1nnc(C(=O)N/N=C/c2ccoc2)c1-c1ccccc1 returned NALP1 yeast inh 3, NLRP3 yeast inh 22, T cruzi repl -5, Calb FLC 0 and PolyA inh -1.
NC(=O)CN(c1ccc(Cl)cc1)S(=O)(=O)c1ccccc1 was read as NALP1 yeast inh 40, NLRP3 yeast inh -14, Lmaj promast -6, T cruzi repl -11, Calb FLC -16 and PolyA inh 15.
COc1ccc(OCC(=O)N/N=c2\oc3c(OC)cccc3cc2C(N)=O)cc1 was read as NALP1 yeast inh 4, NLRP3 yeast inh 23, Lmaj promast 44, T cruzi repl 3, Calb FLC 5 and PolyA inh -1.
`CCCCN(C)S(=O)(=O)c1ccc(C(=O)Nc2nnc(-c3cccs3)o2)cc1` gave NALP1 yeast inh -7, NLRP3 yeast inh 11, Lmaj promast 99*, T cruzi repl 57*, Calb FLC 84* and PolyA inh 26.
For Cc1ccc2nc(-c3ccc(SCC(=O)Nc4nc(C)cs4)nc3)[nH]c2c1 the results were NALP1 yeast inh 23, NLRP3 yeast inh -9, Lmaj promast 53*, T cruzi repl 29, Calb FLC -5 and PolyA inh -5.
`NCC12CC3CC(C1)CC(c1ccc(Br)cc1)(C3)C2` gave NALP1 yeast inh 9, NLRP3 yeast inh 21, T cruzi repl 25, Calb FLC 49 and PolyA inh 5.
`Fc1ccc(CNC(=S)Nc2ccc(OC(F)F)cc2)cc1` gave NALP1 yeast inh 18, NLRP3 yeast inh 13, Lmaj promast 63*, T cruzi repl 17, Calb FLC -16 and PolyA inh -4.
CCOc1ccc(NC(=O)c2ccncc2)cc1 was read as NALP1 yeast inh -3, NLRP3 yeast inh 9, Lmaj promast -2, T cruzi repl -1, Calb FLC 15 and PolyA inh 11.
CC(=O)c1cc(C(=O)Nc2ccc(C(=O)O)cc2)oc1C was read as NALP1 yeast inh -14, NLRP3 yeast inh 2, Lmaj promast -4, T cruzi repl -2, Calb FLC 0 and PolyA inh 19.
For O=C(CN1C2=NCCN2c2ccccc21)c1ccc(Br)cc1 the results were NALP1 yeast inh 17, NLRP3 yeast inh 28, Lmaj promast 18, T cruzi repl 11, Calb FLC -67 and PolyA inh -4.
OCCN1CCN(CC#CCn2c3ccccc3c3ccccc32)CC1 was read as NALP1 yeast inh 4, NLRP3 yeast inh 6, Lmaj promast 64*, T cruzi repl 6, Calb FLC -2 and PolyA inh 3.
For COc1ccc(C(C[N+](=O)[O-])c2c(C)[nH]c3ccccc23)cc1OC (configuration not stated) the results were NALP1 yeast inh 44, NLRP3 yeast inh 28, Lmaj promast 16, T cruzi repl 7, Calb FLC -8 and PolyA inh -2.
Screening COc1ccc(C(c2c(C)[nH]n(C(N)=S)c2=O)C(C#N)C#N)cc1 (configuration not stated) returned NALP1 yeast inh -2, NLRP3 yeast inh 18 and Lmaj promast 94*.
For CN(C)CCNCc1ccc(OC2CCCC2)cc1 the results were NALP1 yeast inh -1, NLRP3 yeast inh 4, Lmaj promast 50*, Calb FLC 17 and PolyA inh 28.
`CCCCc1nc(N2CCN(C(=O)c3ccco3)CC2)c(C#N)c2c1CCCC2` gave NALP1 yeast inh 10, NLRP3 yeast inh 11, T cruzi repl 38, Calb FLC 4 and PolyA inh -3.
`COc1ccc(CNC(=O)/C=C/c2ccc(S(=O)(=O)NCc3ccco3)cc2)cc1OC` gave NALP1 yeast inh 16, NLRP3 yeast inh 3, Lmaj promast 68*, T cruzi repl -10, Calb FLC -16 and PolyA inh 3.
`COc1cc(NC(=O)c2cc3c(Cl)nc4ccccc4c3s2)cc(OC)c1OC` gave NALP1 yeast inh 5, NLRP3 yeast inh 2, Lmaj promast 57*, T cruzi repl -6, Calb FLC -9 and PolyA inh -11.
For COc1ccc(NC(=S)NCCc2c[nH]c3ccccc23)c(OC)c1 the results were NALP1 yeast inh 12, NLRP3 yeast inh 12, Lmaj promast 28, T cruzi repl 12, Calb FLC 28 and PolyA inh 0.
For Cn1cc(CN2CCC(C(=O)Nc3ccc(Oc4ccccc4F)cc3)CC2)cn1 the results were NALP1 yeast inh 30, NLRP3 yeast inh 10, T cruzi repl 9, Calb FLC -3 and PolyA inh -5.
For CCCCC(NC(=O)c1ccc(Cl)cc1)C(=O)O (configuration not stated) the results were NALP1 yeast inh -3, NLRP3 yeast inh -7, Lmaj promast 86*, T cruzi repl 10, Calb FLC -15 and PolyA inh 4.
Screening [N-]=[N+]=NCC/C=C\C1NS(=O)(=O)OCC1O (configuration not stated) returned NALP1 yeast inh 12, NLRP3 yeast inh 9, T cruzi repl -8, Calb FLC -1 and PolyA inh 0.
Screening Oc1c(N=NC(=S)Nc2ccccc2F)c2ccccc2n1Cc1ccccc1F returned NALP1 yeast inh 10, NLRP3 yeast inh 12, Lmaj promast 96*, T cruzi repl 88*, Calb FLC 10 and PolyA inh -4.
O=C(NCc1nc2ccccc2[nH]1)c1cccc(S(=O)(=O)N2CCCC2)c1 was read as NALP1 yeast inh 2, NLRP3 yeast inh -5, Lmaj promast -4, T cruzi repl -4, Calb FLC 15 and PolyA inh 3.
Cc1sc(NC(=O)C(C)C)c(C(=O)Nc2ccccc2)c1C was read as NALP1 yeast inh -3, NLRP3 yeast inh 23, Lmaj promast 1, T cruzi repl 18, Calb FLC 2 and PolyA inh -20.
`COc1cc(/C=C/C(=O)c2ccc(F)cc2)cc(OC)c1OC` gave NALP1 yeast inh 13, NLRP3 yeast inh -15, Lmaj promast 100*, T cruzi repl 7, Calb FLC -1 and PolyA inh -3.
Screening O=C(COc1ccccc1)NNC(=S)NC(=O)c1ccc(Cl)cc1Cl returned NALP1 yeast inh 6, NLRP3 yeast inh 36, Lmaj promast -8, T cruzi repl -7, Calb FLC 105* and PolyA inh -29.
C=CC(C)(O)CCC=C(C)C (configuration not stated) was read as NLRP3 yeast inh 12.
Cc1ccc(Nc2cc(C)c3c(O)cccc3n2)cc1C was read as NLRP3 yeast inh 27, T cruzi repl 66*, Calb FLC 0 and PolyA inh -1.
